Results taken from PMC3941710 (Journal of medicinal chemistry, 2009).

What was measured:
[1] = Binding and stability in rabbit serum
[2] = Binding and stability in mouse serum
[3] = Stability in PBS; format: physicochemical; settings: PBS/CH3CN 10:1, pH 7.1, ambient temperature, up to 24 h
[4] = system: LNCaP human prostate cancer cells; assay: Cell survival of LNCaP cells; format: cell-based; settings: 48 h, extracellular concentration 8 μCi/mL
Method in brief: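 LNCaP cells plated at 2000 cells/well, allowed to attach for 24 h, then given fresh charcoal–dextran-stripped medium containing radioactive test compound. Survival read by CellTiter-Fluor viability assay or CellTiter 96 AQueous One Solution proliferation assay.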

[5] = system: intraperitoneal NIH:OVCAR-3 xenografts; assay: Fractionated therapy and biodistribution of 13 in OVCAR-3-bearing mice; format: in vivo, mouse
[6] = system: intraperitoneal NIH:OVCAR-3 xenografts; format: in vivo, mouse
[7] = Binding and stability in human serum
[8] = Biodistribution of fractionated ip doses of 13 in healthy mice; format: in vivo, mouse; settings: control (healthy) mice
[9] = molecular target: T1, human sex hormone binding globulin (SHBG) (Homo sapiens, UniProt P04278); assay: Binding to purified human SHBG; settings: size-exclusion HPLC / ITLC
T1 sequence (P04278 30-402): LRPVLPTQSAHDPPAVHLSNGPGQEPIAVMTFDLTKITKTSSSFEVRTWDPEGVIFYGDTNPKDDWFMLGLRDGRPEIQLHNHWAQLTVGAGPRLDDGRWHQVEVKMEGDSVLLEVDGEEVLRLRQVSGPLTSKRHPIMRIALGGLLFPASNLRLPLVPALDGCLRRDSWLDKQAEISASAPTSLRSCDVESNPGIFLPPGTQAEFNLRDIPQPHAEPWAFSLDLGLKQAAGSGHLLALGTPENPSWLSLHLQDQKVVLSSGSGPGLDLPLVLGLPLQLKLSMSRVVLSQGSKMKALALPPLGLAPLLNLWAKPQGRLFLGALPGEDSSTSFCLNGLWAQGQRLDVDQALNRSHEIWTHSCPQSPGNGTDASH

[10] = system: PC-3 cells; assay: Uptake of 8 in PC-3 cells with or without DHT at 4 °C; format: cell-based, human; settings: 0.1 μCi/mL 8, 0.1 μM DHT, 16 h
Method in brief: (§1)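 Cells with very low or no AR expression. Non-radioactive DHT competitor was added before the radioiodinated test compound to block AR binding. Cells were grown with the test compound at 4 °C for 16 h and cellular retention was compared with DHT-free cells.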

[11] = system: LNCaP human prostate cancer cells; assay: Uptake and subcellular distribution in LNCaP cells; format: cell-based; settings: proliferating LNCaP monolayer, 24 h exposure
[12] = system: intraperitoneal NIH:OVCAR-3 xenografts; assay: Therapy with 8 in OVCAR-3-bearing athymic mice; format: in vivo, mouse
[13] = system: MCF-7 cells; assay: Uptake of 8 in MCF7 cells with or without DHT at 4 °C; format: cell-based, human; settings: 0.1 μCi/mL 8, 0.1 μM DHT, 16 h
Method in brief: as §1

[14] = system: intraperitoneal NIH:OVCAR-3 xenografts; assay: Biodistribution and imaging of 8 in athymic mice with ip NIH:OVCAR-3 xenografts; format: in vivo, mouse
[15] = cell pellet, six fractionated ip treatments
[16] = 13 (0.25 mCi) + SHBG therapy group, or SHBG only

## C[C@]12CCC(=O)C[C@@H]1CC[C@@H]1[C@@H]2CC[C@]2(C)[C@@H](OC(=O)CCC(=O)O[C@H]3C[C@H](n4cc([125I])c(=O)[nH]c4=O)O[C@@H]3COP(=O)(O)O)CC[C@@H]12 [compound 13, 5-[^125I]Iodo-3′-O-(17β-succinyl-5α-androstan-3-one)-2′-deoxyuridin-5′-yl Monophosphate]
[1]
  binding to SHBG in rabbit serum: bind to SHBG in rabbit and human serum
[2]
  binding to mouse serum: appears to bind to some unidentified component of mouse serum
[3]
  stability in PBS: stable in PBS
[4]
  cells dead: Ninety percent
[5]; OVCAR-3 mice, blood
  percent injected dose per gram of tissue, blood: 0.003(0.0010) percent injected dose per gram of tissue
[5]; OVCAR-3 mice, heart
  percent injected dose per gram of tissue, heart: 0.003(0.0004) percent injected dose per gram of tissue
[5]; OVCAR-3 mice, kidney
  percent injected dose per gram of tissue, kidney: 0.013(0.0063) percent injected dose per gram of tissue
[5]; OVCAR-3 mice, large intestine
  percent injected dose per gram of tissue, large intestine: 0.008(0.0009) percent injected dose per gram of tissue
[5]; OVCAR-3 mice, liver
  percent injected dose per gram of tissue, liver: 0.017(0.0020) percent injected dose per gram of tissue
[5]; OVCAR-3 mice, lung
  percent injected dose per gram of tissue, lung: 0.008(0.0018) percent injected dose per gram of tissue
[5]; OVCAR-3 mice, small intestine
  percent injected dose per gram of tissue, small intestine: 0.011(0.0014) percent injected dose per gram of tissue
[5]; OVCAR-3 mice, spleen
  percent injected dose per gram of tissue, spleen: 0.043(0.0103) percent injected dose per gram of tissue
[5]; OVCAR-3 mice, stomach
  percent injected dose per gram of tissue, stomach: 0.009(0.0010) percent injected dose per gram of tissue
[5]; OVCAR-3 mice, tumor
  percent injected dose per gram of tissue, tumor: 2.892(0.5317) percent injected dose per gram of tissue
[5]; OVCAR-3 mice, uterus
  percent injected dose per gram of tissue, uterus: 0.027(0.0051) percent injected dose per gram of tissue
[5]; [15]
  median weight: 0.064 g
  range of weight: 0.044 to 0.076 g
[5]; fractionated ip doses
  average retention of ^125I in OVCAR-3 cells: 0.0124 ± 0.0024 cpm/cell
[5]; fractionated ip doses, TCA precipitation
  radioactivity of surviving cancer cells recovered with DNA: Virtually all radioactivity associated with surviving cancer cells was recovered with DNA
[5]; six fractionated ip treatments
  average cell pellet weight (g) (SEM): 0.061(0.006) g
[6]; 0.25 mCi dose
  adverse effects from hematologic data: no overt adverse effects
[6]; necropsy after bolus dose of 13
  fold lower radioactivity in blood than in cancer cells: > 2.5 ×
[7]
  binding to SHBG in human serum: bind to SHBG in rabbit and human serum
[8]; blood
  percent injected dose per gram of tissue, blood: 0.001(0.0001) percent injected dose per gram of tissue
[8]; heart
  percent injected dose per gram of tissue, heart: 0.002(0.0003) percent injected dose per gram of tissue
[8]; kidney
  percent injected dose per gram of tissue, kidney: 0.005(0.0005) percent injected dose per gram of tissue
[8]; large intestine
  percent injected dose per gram of tissue, large intestine: 0.005(0.0009) percent injected dose per gram of tissue
[8]; liver
  percent injected dose per gram of tissue, liver: 0.006(0.0005) percent injected dose per gram of tissue
[8]; lung
  percent injected dose per gram of tissue, lung: 0.004(0.0007) percent injected dose per gram of tissue
[8]; small intestine
  percent injected dose per gram of tissue, small intestine: 0.006(0.0016) percent injected dose per gram of tissue
[8]; spleen
  percent injected dose per gram of tissue, spleen: 0.025(0.0025) percent injected dose per gram of tissue
[8]; stomach
  percent injected dose per gram of tissue, stomach: 0.007(0.0002) percent injected dose per gram of tissue
[8]; uterus
  percent injected dose per gram of tissue, uterus: 0.015(0.0011) percent injected dose per gram of tissue
[9]
  binding to pure SHBG isolated from human serum: bind to pure SHBG isolated from human serum

## CCOC(=O)CCC(=O)O[C@H]1C[C@H](n2cc([125I])c(=O)[nH]c2=O)O[C@@H]1CO [compound 17, 5-[^125I]Iodo-3′-O-succinyl-2′-deoxyuridine Ethyl Ester]
[9]
  binding to pure SHBG isolated from human serum: Neither the control reagent 17 nor compound 20, which is the metabolite of 13, binds to SHBG or to any component of analyzed sera

## C[C@]12CCC(=O)C[C@@H]1CC[C@@H]1[C@@H]2CC[C@]2(C)[C@@H](OC(=O)CCC(=O)O[C@H]3C[C@H](n4cc([125I])c(=O)[nH]c4=O)O[C@@H]3CO)CC[C@@H]12 [compound 8, 5-[^125I]Iodo-3′-O-(17β-succinyl-5α-androstan-3-one)-2′-deoxyuridine]
[10]
  effect of DHT competitor on cellular retention: In neither PC-3 nor MCF-7 cells was the cellular retention of 8 influenced by the presence of competitor
[1]
  binding to SHBG in rabbit serum: bind to SHBG in rabbit and human serum
[1]; rabbit serum, after 60 min of incubation
  intact compound remaining: > 84%
[11]
  Bmax (single cell-binding isotherm): 1.4 × 10^−6 pmol/cell
[12]; 12 days after the last of six therapeutic doses, decay corrected
  radioactivity retained in tumors: ~ 0.5 % ID/g
[12]; [15]
  range of weight: 0.012 to 0.781 g
[12]; six fractionated ip treatments
  average cell pellet weight (g) (SEM): 0.380(0.111) g
[12]; tumors 12 days after the last of six doses
  ^125I bound to DNA as share of total cell-associated radioactivity: 86.8% ± 7.4%
[2]
  binding to mouse serum: does not bind to mouse serum
[2]; mouse serum, no SHBG
  time in which mouse serum degrades 8 to 1: < 10 min
[3]
  stability in PBS: stable in PBS
[13]
  effect of DHT competitor on cellular retention: In neither PC-3 nor MCF-7 cells was the cellular retention of 8 influenced by the presence of competitor
[14]; 24 h and later after ip administration
  peritoneal lavage radioactivity associated with OVCAR-3 cells: > 95%
[14]; 72 h after ip administration
  uptake in uterus: up to 1 % ID/g
[14]; 72 h after ip administration of 45 μCi 8
  whole body radioactivity associated with the intraperitoneal tumor (ROI): 8.3% ± 2.1%
[14]; 72 h after ip injection of 45 μCi 8
  fraction of lavage radioactivity associated with cancer cells: > 97%
[7]
  binding to SHBG in human serum: bind to SHBG in rabbit and human serum
[7]; human serum, after 60 min of incubation
  intact compound remaining: > 91%
[9]
  binding to pure SHBG isolated from human serum: bind to pure SHBG isolated from human serum

## O=c1[nH]c(=O)n([C@H]2C[C@H](O)[C@@H](COP(=O)(O)O)O2)cc1[125I] [compound 20, 5-[^125I]Iodo-2′-deoxyuridine-5′-monophosphate]
[2]; mouse serum, after 60 min of incubation
  intact compound remaining: does not survive incubation in mouse serum
[9]
  binding to pure SHBG isolated from human serum: Neither the control reagent 17 nor compound 20, which is the metabolite of 13, binds to SHBG or to any component of analyzed sera

B1: SHBG: Human SHBG (pure, lyophilized), injected ip alone as control or co-injected with 13 (protein, UniProt P04278 30-402, looked up)
Sex hormone-binding globulin: LRPVLPTQSAHDPPAVHLSNGPGQEPIAVMTFDLTKITKTSSSFEVRTWDPEGVIFYGDTNPKDDWFMLGLRDGRPEIQLHNHWAQLTVGAGPRLDDGRWHQVEVKMEGDSVLLEVDGEEVLRLRQVSGPLTSKRHPIMRIALGGLLFPASNLRLPLVPALDGCLRRDSWLDKQAEISASAPTSLRSCDVESNPGIFLPPGTQAEFNLRDIPQPHAEPWAFSLDLGLKQAAGSGHLLALGTPENPSWLSLHLQDQKVVLSSGSGPGLDLPLVLGLPLQLKLSMSRVVLSQGSKMKALALPPLGLAPLLNLWAKPQGRLFLGALPGEDSSTSFCLNGLWAQGQRLDVDQALNRSHEIWTHSCPQSPGNGTDASH
[6]; [16]
  hematocrit (Ht): 51.4 ± 1.6
  hemoglobin (Hb): 11.5 ± 1.3
[6]; 13 + SHBG or SHBG only
  average weight of solid tumors: 1.9 ± 0.8 g
